We go through 14 compounds from ChEMBL document CHEMBL2440057, “Rational drug design based synthesis of novel arylquinolines as anti-tuberculosis agents” (Bioorg Med Chem Lett, 2013).

Data set [1] is described as follows: Cytotoxicity against African green monkey Vero C1008 cells after 72 hrs by MTT assay. It counts as cell-based. The settings on record: chlorocebus sabaeus. In outline:
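Vero C1008 cells were tested in microtitre plates with an MTT viability read-out, and CC50 values were determined.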
For orientation: Tetrazolium dyes change colour on reduction, which living cells bring about.

Data set [2] relates to Mycobacterium tuberculosis. Briefly: Antitubercular activity against Mycobacterium tuberculosis H37Rv assessed as parasite growth inhibition after 7 days by resazurin microtitre assay. The settings on record: 168 h. It counts as functional. In outline: (§1)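 Mtb H37Rv was tested by resazurin microtitre assay (REMA) with twofold serial dilutions of compound. MIC was read visually as the lowest concentration preventing the dye's blue-to-pink colour change, since pink indicates growth.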
For orientation: Alamar Blue is a resazurin reagent that responds to reducing activity.

A short description of data set [3]: Selectivity index, ratio of CC50 for African green monkey Vero C1008 cells to MIC for Mycobacterium tuberculosis H37Rv. It counts as functional. In outline:
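Selectivity index is CC50 from the MTT assay on Vero C1008 cells over MIC against Mtb H37Rv from the twofold-dilution REMA plate method, where MIC was read visually by the blue-to-pink resazurin change.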

The test system of data set [4] is Mycobacterium tuberculosis. Briefly: Antitubercular activity against Mycobacterium tuberculosis H37Rv assessed as parasite growth inhibition. It counts as functional. In outline: as §1

Converted amounts (≈) assume the structure as drawn.

The compound `COc1nc2ccccc2cc1CN(Cc1ccc(Cl)cc1)CC(O)CN1CCOCC1` (centres undefined) gave a CC50 at 72 h in data set [1] of 1060 µM. Also, the MIC in data set [2] was determined as 20.2 µM (≈ 9.21 µg/mL). Moreover, in data set [3], the “Selectivity Index” value came out at 52.44.

In turn, `CCN(CC)CC(O)CN(Cc1ccccc1)Cc1cc2ccccc2nc1OC` (centres undefined) had a CC50 at 72 h in data set [1] of 613 µM. For the same compound, the MIC in data set [2] is 40.6 µM (≈ 16.6 µg/mL). Moreover, in data set [3], the “Selectivity Index” value was 15.1.

The compound `COc1ccc(CN(Cc2cc3ccccc3nc2OC)CC(O)CN2CCOCC2)cc1` (centres undefined) gave a CC50 at 72 h in data set [1] of 928 µM. For the same compound, the MIC in data set [2] worked out at 158 µM (≈ 71.5 µg/mL). Further, in data set [3], the “Selectivity Index” value is listed as 5.86.

Consider `COc1nc2ccccc2cc1CN(Cc1ccc(C)cc1)CC(O)CN1CCOCC1` (centres undefined), for which the midpoint of cytotoxicity in data set [1], the CC50 at 72 h, lay at 884 µM. The MIC in data set [2] is 21.9 µM (≈ 9.53 µg/mL). Moreover, the “Selectivity Index” value in data set [3] is recorded as 40.4.

Consider `CCN(CC)CC(O)CN(Cc1ccc(Cl)cc1)Cc1cc2ccccc2nc1OC` (centres undefined), for which the CC50 at 72 h in data set [1] was determined as 808 µM. Moreover, in data set [2], the MIC came to 10.1 µM (≈ 4.44 µg/mL). In addition, in data set [3], the “Selectivity Index” value was found to be 80.41.

Turning to `COc1nc2ccccc2cc1CN(Cc1ccccc1)CC(O)CN1CCOCC1` (centres undefined), the CC50 at 72 h in data set [1] came to 553 µM. In addition, the MIC in data set [2] worked out at 97.1 µM (≈ 40.9 µg/mL). Also, the “Selectivity Index” value in data set [3] came out at 5.69.

Turning to `CCN(CC)CC(O)CN(Cc1ccc(C)cc1)Cc1cc2ccccc2nc1OC` (centres undefined), in data set [1], half-maximal cytotoxicity (CC50 at 72 h) was put at 1010 µM. Moreover, the MIC in data set [2] worked out at 19.3 µM (≈ 8.14 µg/mL). The “Selectivity Index” value in data set [3] came to 52.21.

In the case of `NNC(=O)c1ccncc1` [ISONIAZID], in data set [2], the MIC stood at 15.3 µM (≈ 2.1 µg/mL). In addition, in data set [3], the “Selectivity Index” value was 96.

As to `COc1nc2ccccc2cc1CN(Cc1ccc(Cl)cc1)CC(O)CN1CCCC1` (centres undefined), the CC50 at 72 h in data set [1] worked out at 898 µM. Further, in data set [2], the MIC is 5.59 µM (≈ 2.46 µg/mL). Also, in data set [3], the “Selectivity Index” value stood at 160.57.

In data set [1], `CCN(CC)CC(O)CN(Cc1ccc(OC)cc1)Cc1cc2ccccc2nc1OC` (centres undefined) displayed a CC50 at 72 h of 727 µM. Also, the MIC in data set [2] was found to be 79.1 µM (≈ 34.6 µg/mL). Besides, in data set [3], the “Selectivity Index” value turned out to be 9.19.

Take `COc1nc2ccc(Br)cc2cc1[C@@H](c1ccccc1)[C@@](O)(CCN(C)C)c1cccc2ccccc12` [BEDAQUILINE]: the MIC in data set [4] worked out at 0.108 µM (≈ 0.06 µg/mL).

Consider `COc1ccc(CN(Cc2cc3ccccc3nc2OC)CC(O)CN2CCCC2)cc1` (centres undefined), for which, in data set [1], the CC50 at 72 h was 664 µM. The MIC in data set [2] was determined as 18.6 µM (≈ 8.12 µg/mL). In data set [3], the “Selectivity Index” value is on record as 35.59.

For `COc1nc2ccccc2cc1CN(Cc1ccccc1)CC(O)CN1CCCC1` (centres undefined), the CC50 at 72 h in data set [1] came to 792 µM. In addition, the MIC in data set [2] was found to be 5.18 µM (≈ 2.1 µg/mL). Further, the “Selectivity Index” value in data set [3] was 152.86.

Take `COc1nc2ccccc2cc1CN(Cc1ccc(C)cc1)CC(O)CN1CCCC1` (centres undefined): the CC50 at 72 h in data set [1] amounted to 1110 µM. Also, the MIC in data set [2] came to 9.68 µM (≈ 4.06 µg/mL). The “Selectivity Index” value in data set [3] was 115.02.

The term CC50 denotes the concentration that lowers cell viability or growth by half. A word on the MIC: it is the least concentration at which growth counts as inhibited.
